The results in this text go back to ChEMBL document CHEMBL2396655, “Design, synthesis, and biological evaluation of (E)-N-aryl-2-arylethenesulfonamide analogues as potent and orally bioavailable microtubule-targeted anticancer agents” (J Med Chem, 2013).

In brackets after ≈: the same amount, converted by molar mass. Activity calls are given as the source filed them. No cut-off for these calls is given here.

For one series, the species on record is Bos taurus. Put plainly: Inhibition of bovine brain tubulin assessed as destabilization of microtubule polymerization at 10 uM over 40 mins by spectrophotometric analysis. In outline: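 Purified bovine brain tubulin was incubated at 37 °C with 10 μM compound, DMSO or reference agents. Polymerization was followed as rising absorbance at 340 nm over 40 min. Data are representative of three independent experiments.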

The nature of series [1]: Solubility of the compound in PBS by nephelometric analysis. It counts as physicochemical. In outline:
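Aqueous solubility in PBS was measured by nephelometry; the limit of complete solubility was taken as the concentration giving a statistical increase of light scattering over blank.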

For the next series, the system named is Liver. Put plainly: Metabolic stability in rat liver S9 fraction assessed as compound remaining at 10 uM after 1 hr by LC-MS/MS analysis. The series is classed as ADME, subcellular. The settings on record: s9, 1 h. The procedure, abridged: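 Compound at 10 μM was incubated with rat, dog or human liver S9 fraction (1 mg/mL) for 0, 30 and 60 min. Parent remaining at 1 h was quantified by LC-MS/MS.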

For the next series, the system named is 2008. Put plainly: Resistance factor, ratio of GI50 for paclitaxel-resistant human 2008/17/4 cells to GI50 for human 2008 cells. The series is classed as functional.
The test system of another series is NCI-H417. Put plainly: Cytotoxicity against human NCI-N417 cells after 96 hrs by trypan blue exclusion assay. It counts as functional. The following applies: NCI-H417, 96 h. In outline: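 Cells grown in DMEM or RPMI with 10% FBS and 1 unit/mL penicillin-streptomycin, seeded in 12-well dishes at 2.5 ×10⁴ cells/mL/well. Compound added 24 h later at various concentrations. Viable cells counted by trypan blue exclusion from duplicate wells after 96 h. Value taken from dose-response curves of two independent experiments.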

The subject of a further series is DU-145. Put plainly: Mitotoic arrest in human DU145 cells assessed as misalignment of chromosomes at 25 nM after 24 hrs by FITC and propidium iodide staining-based confocal laser microscopic analysis. The series is classed as functional, cell-based. In outline:
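DU145 cells grown on glass coverslips, exposed to 0.025 μM for 24 h, fixed in 4% paraformaldehyde, permeabilized in PBS with 10% FBS/0.1% Triton X-100, stained with FITC-conjugated anti-α-tubulin (DM1A, 1 h, 37 °C) and propidium iodide (1 μg/mL, 5 min), then imaged by confocal microscopy (60× objective, XYZ-sectioning); DMSO-treated cells as vehicle.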

The next series deals with CCRF-CEM. Put plainly: Resistance factor, ratio of GI50 for multidrug-resistant human CEM/C2 cells to GI50 for human CEM cells. The series is classed as functional.

As to `COc1cc(OC)c(/C=C/S(=O)(=O)Nc2ccc(OC)c(N)c2)c(OC)c1`, in the series listed under Bos taurus, the inhibition result is “Active”. Besides, the kinetic solubility in series [1] worked out at 62.5 µM (≈ 24.7 µg/mL). Further, the Stability in the series on Liver stood at 33%. The RatioGI50 in the series on 2008 and in the series on CCRF-CEM was 1 each time. This compound displayed a concentration for 50% growth inhibition (GI50) in the series on NCI-H417 of 4 nM. The outcome with DU-145 was Active.

As a reminder, the solubility (kinetic) is solubility judged after dilution from a stock solution rather than from solid. As a reminder, the GI50 is the concentration at which growth is held to half of that of the control. Low readings indicate greater sensitivity of the cells, high ones lower sensitivity of the cells.
